Values belong to the compound of their own block, whether it stands above or below them.
Key:
[1] = target: Ribosomal protein S6 kinase alpha-3 (Homo sapiens) (UniProt P51812); assay: Inhibition of RSK2 assessed as remaining enzyme activity at 1 uM relative to DMSO
[2] = target: Rho-associated protein kinase 2 (Homo sapiens) (UniProt O75116); assay: Inhibition of ROCK2 assessed as remaining enzyme activity at 1 uM relative to DMSO
[3] = target: MAP kinase-activated protein kinase 5 (Homo sapiens) (UniProt Q8IW41); assay: Inhibition of PRAK assessed as remaining enzyme activity at 1 uM relative to DMSO
Chain of MAP kinase-activated protein kinase 5 (Homo sapiens) (Q8IW41 whole entry): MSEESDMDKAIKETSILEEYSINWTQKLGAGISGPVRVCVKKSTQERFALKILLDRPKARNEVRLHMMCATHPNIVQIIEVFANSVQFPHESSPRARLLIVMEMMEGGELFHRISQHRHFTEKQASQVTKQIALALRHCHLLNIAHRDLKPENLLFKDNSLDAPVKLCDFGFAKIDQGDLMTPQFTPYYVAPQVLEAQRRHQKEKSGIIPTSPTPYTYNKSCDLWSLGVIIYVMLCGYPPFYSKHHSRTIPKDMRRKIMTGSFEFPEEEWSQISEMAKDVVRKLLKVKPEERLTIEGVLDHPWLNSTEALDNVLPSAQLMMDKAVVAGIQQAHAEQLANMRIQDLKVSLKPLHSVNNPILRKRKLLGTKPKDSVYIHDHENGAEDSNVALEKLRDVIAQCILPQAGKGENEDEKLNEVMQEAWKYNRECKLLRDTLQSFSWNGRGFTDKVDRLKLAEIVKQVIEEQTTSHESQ

[4] = target: Tyrosine-protein kinase CSK (Homo sapiens) (UniProt P41240); assay: Inhibition of CSK assessed as remaining enzyme activity at 1 uM relative to DMSO
Procedure, shortened: (§1)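 Dundee kinase panel, radiometric: [γ-33P]ATP (800 cpm/pmol) at 5, 20 or 50 μM, at or below each kinase's ATP Km; 10 mM magnesium acetate; robotic, room temperature, 30 min. Reactions started with MgATP, stopped with orthophosphoric acid, spotted onto P81 filters. Inhibitor tested at a single concentration; mean % activity of duplicates relative to DMSO control.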

[5] = target: RAF proto-oncogene serine/threonine-protein kinase (Homo sapiens) (UniProt P04049); assay: Binding affinity to RAF1 assessed as percentage of kinase remaining bound to the bead at 1 uM by T7 phage display based binding assay
Procedure, shortened: (§2)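 Competition binding assay run by a contract lab. Each kinase was expressed as a fusion to T7 phage, full-length for small kinases and catalytic domain for large ones. Phage were mixed with an immobilized known kinase inhibitor on streptavidin magnetic beads and with test compound at a single 1 μM. Kinase/phage still bound to the beads was quantified by qPCR and expressed as % of DMSO control.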

[6] = target: Ephrin type-B receptor 3 (Homo sapiens) (UniProt P54753); assay: Inhibition of EPHB3 assessed as remaining enzyme activity at 1 uM relative to DMSO
Chain of Ephrin type-B receptor 3 (Homo sapiens) (P54753 whole entry): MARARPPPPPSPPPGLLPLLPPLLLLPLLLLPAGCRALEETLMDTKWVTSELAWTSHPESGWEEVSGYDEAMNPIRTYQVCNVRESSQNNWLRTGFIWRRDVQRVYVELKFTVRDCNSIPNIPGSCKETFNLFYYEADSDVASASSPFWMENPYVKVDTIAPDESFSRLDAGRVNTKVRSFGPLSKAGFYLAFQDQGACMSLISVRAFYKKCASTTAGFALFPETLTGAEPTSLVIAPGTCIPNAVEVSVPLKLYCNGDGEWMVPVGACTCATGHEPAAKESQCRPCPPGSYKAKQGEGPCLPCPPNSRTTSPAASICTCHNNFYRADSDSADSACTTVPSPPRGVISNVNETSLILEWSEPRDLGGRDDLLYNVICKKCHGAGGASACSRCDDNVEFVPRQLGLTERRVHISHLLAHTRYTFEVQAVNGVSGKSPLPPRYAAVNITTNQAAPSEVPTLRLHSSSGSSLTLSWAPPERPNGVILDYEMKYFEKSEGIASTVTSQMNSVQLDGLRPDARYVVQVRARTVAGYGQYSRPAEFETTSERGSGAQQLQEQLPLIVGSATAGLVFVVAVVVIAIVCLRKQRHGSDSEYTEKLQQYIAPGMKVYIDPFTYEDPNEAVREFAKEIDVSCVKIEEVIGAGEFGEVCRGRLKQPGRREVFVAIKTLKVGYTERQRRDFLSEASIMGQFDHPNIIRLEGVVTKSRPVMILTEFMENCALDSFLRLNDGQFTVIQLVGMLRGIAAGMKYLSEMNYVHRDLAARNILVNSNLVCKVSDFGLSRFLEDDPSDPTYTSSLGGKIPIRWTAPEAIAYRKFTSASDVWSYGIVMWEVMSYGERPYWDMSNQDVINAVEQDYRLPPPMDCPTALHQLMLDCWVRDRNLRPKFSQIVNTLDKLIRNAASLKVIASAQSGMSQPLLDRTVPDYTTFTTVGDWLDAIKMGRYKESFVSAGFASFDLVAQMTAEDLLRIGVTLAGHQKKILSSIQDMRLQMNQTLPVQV
Procedure, shortened: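 Radiometric kinase assay run robotically at room temperature for 30 min, linear in time and enzyme. Conditions: 10 mM magnesium acetate, [γ-33P]ATP (800 cpm/pmol) at 5, 20 or 50 μM per kinase, at or below its ATP Km. Started with MgATP and stopped with orthophosphoric acid, then spotted on P81 filters. Reported as mean % activity of duplicates versus DMSO controls.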

[7] = target: Tyrosine-protein kinase Yes (Homo sapiens) (UniProt P07947); assay: Inhibition of YES1 assessed as remaining enzyme activity at 1 uM relative to DMSO
[8] = target: Serine/threonine-protein kinase Nek11 (Homo sapiens) (UniProt Q8NG66); assay: Binding affinity to NEK11 assessed as percentage of kinase remaining bound to the bead at 1 uM by T7 phage display based binding assay; procedure, shortened: as §2
Chain of Serine/threonine-protein kinase Nek11 (Homo sapiens) (Q8NG66 whole entry): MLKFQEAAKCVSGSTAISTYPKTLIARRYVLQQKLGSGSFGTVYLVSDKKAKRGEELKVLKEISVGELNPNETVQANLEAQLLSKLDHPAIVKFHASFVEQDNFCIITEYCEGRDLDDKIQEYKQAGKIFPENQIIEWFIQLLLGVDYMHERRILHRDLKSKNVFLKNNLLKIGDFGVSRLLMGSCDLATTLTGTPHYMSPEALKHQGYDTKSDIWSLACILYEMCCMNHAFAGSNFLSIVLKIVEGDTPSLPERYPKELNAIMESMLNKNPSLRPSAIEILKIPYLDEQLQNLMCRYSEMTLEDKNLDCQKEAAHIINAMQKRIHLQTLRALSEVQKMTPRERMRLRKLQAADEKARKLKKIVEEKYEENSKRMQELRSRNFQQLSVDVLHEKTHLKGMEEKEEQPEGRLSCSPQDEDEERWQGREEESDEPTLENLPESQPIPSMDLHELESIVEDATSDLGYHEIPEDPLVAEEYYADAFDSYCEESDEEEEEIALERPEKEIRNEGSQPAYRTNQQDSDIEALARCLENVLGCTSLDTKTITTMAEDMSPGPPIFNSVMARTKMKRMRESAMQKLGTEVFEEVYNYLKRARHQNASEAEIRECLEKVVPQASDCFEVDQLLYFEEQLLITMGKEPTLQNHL

[9] = target: Insulin receptor-related protein (Homo sapiens) (UniProt P14616); assay: Inhibition of IRR assessed as remaining enzyme activity at 1 uM relative to DMSO; procedure, shortened: as §1
[10] = target: Bone morphogenetic protein receptor type-1A (Homo sapiens) (UniProt P36894); assay: Binding affinity to BMPR1A assessed as percentage of kinase remaining bound to the bead at 1 uM by T7 phage display based binding assay; procedure, shortened: as §2
[11] = target: Serine/threonine-protein kinase PAK 5 (Homo sapiens) (UniProt Q9P286); assay: Inhibition of PAK5 assessed as remaining enzyme activity at 1 uM relative to DMSO
Chain of Serine/threonine-protein kinase PAK 5 (Homo sapiens) (Q9P286 whole entry, looked up): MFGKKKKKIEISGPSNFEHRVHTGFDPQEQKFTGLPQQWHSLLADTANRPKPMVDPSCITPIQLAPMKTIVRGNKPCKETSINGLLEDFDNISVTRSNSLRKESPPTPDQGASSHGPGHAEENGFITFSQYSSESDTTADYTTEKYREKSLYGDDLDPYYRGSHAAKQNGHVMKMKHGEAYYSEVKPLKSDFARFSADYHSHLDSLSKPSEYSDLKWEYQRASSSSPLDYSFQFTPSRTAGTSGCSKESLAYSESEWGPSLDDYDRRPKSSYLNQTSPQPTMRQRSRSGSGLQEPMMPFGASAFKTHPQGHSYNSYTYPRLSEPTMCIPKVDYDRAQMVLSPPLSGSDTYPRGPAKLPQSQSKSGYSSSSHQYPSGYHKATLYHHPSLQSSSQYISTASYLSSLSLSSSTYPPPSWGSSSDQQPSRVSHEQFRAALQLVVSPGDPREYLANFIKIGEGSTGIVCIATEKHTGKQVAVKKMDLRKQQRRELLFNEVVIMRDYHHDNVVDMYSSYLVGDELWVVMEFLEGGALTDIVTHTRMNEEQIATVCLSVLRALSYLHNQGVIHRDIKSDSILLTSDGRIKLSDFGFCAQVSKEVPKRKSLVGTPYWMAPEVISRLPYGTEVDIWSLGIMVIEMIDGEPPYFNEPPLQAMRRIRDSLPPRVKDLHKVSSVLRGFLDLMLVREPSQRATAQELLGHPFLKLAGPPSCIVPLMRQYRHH
Procedure, shortened: (§3)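 Radiometric kinase assay run robotically at room temperature for 30 min. Contained 10 mM magnesium acetate and [γ-33P]ATP (800 cpm/pmol) at 5, 20 or 50 μM, chosen per kinase to be at or below its ATP Km. Reactions were started with MgATP, stopped with orthophosphoric acid and spotted onto P81 filters. Result is mean % activity of duplicates at one inhibitor concentration versus DMSO control.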

[12] = target: Serine/threonine-protein kinase Chk2 (Homo sapiens) (UniProt O96017); assay: Inhibition of CHK2 assessed as remaining enzyme activity at 1 uM relative to DMSO; procedure, shortened: as §1
[13] = target: RAC-beta serine/threonine-protein kinase (Homo sapiens) (UniProt P31751); assay: Inhibition of PKBbeta assessed as remaining enzyme activity at 1 uM relative to DMSO; procedure, shortened: as §3
[14] = target: Mitogen-activated protein kinase kinase kinase 20 (Homo sapiens) (UniProt Q9NYL2); assay: Binding affinity to ZAK assessed as percentage of kinase remaining bound to the bead at 1 uM by T7 phage display based binding assay; procedure, shortened: as §2
[15] = target: Mitogen-activated protein kinase 14 (Homo sapiens) (UniProt Q16539); assay: Inhibition of p38alpha assessed as remaining enzyme activity at 1 uM relative to DMSO
[16] = target: Serine/threonine-protein kinase NLK (Homo sapiens) (UniProt Q9UBE8); assay: Binding affinity to NLK assessed as percentage of kinase remaining bound to the bead at 1 uM by T7 phage display based binding assay; procedure, shortened: as §2
Chain of Serine/threonine-protein kinase NLK (Homo sapiens) (Q9UBE8 whole entry): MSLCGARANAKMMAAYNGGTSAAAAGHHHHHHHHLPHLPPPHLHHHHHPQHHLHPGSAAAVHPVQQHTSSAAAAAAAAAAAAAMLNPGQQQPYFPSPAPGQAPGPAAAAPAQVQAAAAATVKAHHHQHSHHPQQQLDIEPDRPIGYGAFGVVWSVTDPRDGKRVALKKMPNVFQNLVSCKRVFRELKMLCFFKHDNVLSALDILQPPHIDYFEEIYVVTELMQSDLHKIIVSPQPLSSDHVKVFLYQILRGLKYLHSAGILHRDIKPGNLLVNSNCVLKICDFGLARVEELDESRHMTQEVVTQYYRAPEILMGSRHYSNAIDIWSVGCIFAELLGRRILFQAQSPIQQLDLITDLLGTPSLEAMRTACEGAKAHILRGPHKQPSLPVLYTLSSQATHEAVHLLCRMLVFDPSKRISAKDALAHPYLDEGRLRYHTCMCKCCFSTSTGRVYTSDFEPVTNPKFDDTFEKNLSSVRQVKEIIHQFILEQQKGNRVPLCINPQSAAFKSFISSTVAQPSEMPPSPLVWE

[17] = target: MAP kinase-interacting serine/threonine-protein kinase 1 (Homo sapiens) (UniProt Q9BUB5); assay: Inhibition of MNK1 assessed as remaining enzyme activity at 1 uM relative to DMSO; procedure, shortened: as §3
[18] = target: Serine/threonine-protein kinase N2 (Homo sapiens) (UniProt Q16513); assay: Inhibition of PRK2 assessed as remaining enzyme activity at 1 uM relative to DMSO
[19] = target: Tyrosine-protein kinase ABL2 (Homo sapiens) (UniProt P42684); assay: Binding affinity to ABL2 assessed as percentage of kinase remaining bound to the bead at 1 uM by T7 phage display based binding assay; procedure, shortened: as §2
[20] = target: Serine/threonine-protein kinase PAK 5 (Homo sapiens) (UniProt Q9P286); assay: Inhibition of PAK5 assessed as remaining enzyme activity at 3 uM relative to DMSO; procedure, shortened: as §3
[21] = target: Serine/threonine-protein kinase pim-3 (Homo sapiens) (UniProt Q86V86); assay: Inhibition of PIM3 assessed as remaining enzyme activity at 3 uM relative to DMSO; procedure, shortened: as §3
[22] = target: Myosin light chain kinase, smooth muscle (Homo sapiens) (UniProt Q15746); assay: Inhibition of SmMLCK assessed as remaining enzyme activity at 3 uM relative to DMSO
[23] = target: Mitogen-activated protein kinase kinase kinase 11 (Homo sapiens) (UniProt Q16584); assay: Inhibition of MLK3 assessed as remaining enzyme activity at 3 uM relative to DMSO; procedure, shortened: as §3
Chain of Mitogen-activated protein kinase kinase kinase 11 (Homo sapiens) (Q16584 whole entry, looked up): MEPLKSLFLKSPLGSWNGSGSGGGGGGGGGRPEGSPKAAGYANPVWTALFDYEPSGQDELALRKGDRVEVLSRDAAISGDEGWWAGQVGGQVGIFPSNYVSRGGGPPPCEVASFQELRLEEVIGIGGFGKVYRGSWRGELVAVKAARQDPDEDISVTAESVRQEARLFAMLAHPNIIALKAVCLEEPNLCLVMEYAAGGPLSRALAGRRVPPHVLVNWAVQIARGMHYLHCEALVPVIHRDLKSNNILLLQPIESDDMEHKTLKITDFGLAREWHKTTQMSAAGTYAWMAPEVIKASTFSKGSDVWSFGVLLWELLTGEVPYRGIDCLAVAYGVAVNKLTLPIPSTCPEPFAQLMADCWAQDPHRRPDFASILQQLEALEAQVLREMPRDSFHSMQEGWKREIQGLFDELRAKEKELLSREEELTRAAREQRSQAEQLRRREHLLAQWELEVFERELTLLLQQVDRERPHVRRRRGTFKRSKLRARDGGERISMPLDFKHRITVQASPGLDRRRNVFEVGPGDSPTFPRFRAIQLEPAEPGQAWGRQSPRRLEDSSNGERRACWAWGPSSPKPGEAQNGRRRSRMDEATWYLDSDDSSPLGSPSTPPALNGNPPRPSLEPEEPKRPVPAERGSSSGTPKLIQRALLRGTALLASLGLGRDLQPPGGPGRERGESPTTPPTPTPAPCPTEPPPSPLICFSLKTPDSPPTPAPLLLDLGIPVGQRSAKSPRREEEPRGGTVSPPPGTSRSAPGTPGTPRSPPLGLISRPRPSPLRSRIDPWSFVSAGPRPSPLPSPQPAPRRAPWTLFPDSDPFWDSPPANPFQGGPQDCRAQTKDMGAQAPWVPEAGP

[24] = target: Dual specificity mitogen-activated protein kinase kinase 1 (Homo sapiens) (UniProt Q02750); assay: Inhibition of MKK1 assessed as remaining enzyme activity at 3 uM relative to DMSO; procedure, shortened: as §3
[25] = target: Ribosomal protein S6 kinase alpha-3 (Homo sapiens) (UniProt P51812); assay: Inhibition of RSK2 assessed as remaining enzyme activity at 3 uM relative to DMSO
[26] = target: Calcium/calmodulin-dependent protein kinase type 1 (Homo sapiens) (UniProt Q14012); assay: Inhibition of CAMK1 assessed as remaining enzyme activity at 3 uM relative to DMSO
[27] = target: Insulin receptor (Homo sapiens) (UniProt P06213); assay: Inhibition of histidine-tagged IR assessed as remaining enzyme activity at 3 uM relative to DMSO
[28] = Inhibition of PHK assessed as remaining enzyme activity at 3 uM relative to DMSO; procedure, shortened: as §3

Chain of Ribosomal protein S6 kinase alpha-3 (Homo sapiens) (P51812 whole entry): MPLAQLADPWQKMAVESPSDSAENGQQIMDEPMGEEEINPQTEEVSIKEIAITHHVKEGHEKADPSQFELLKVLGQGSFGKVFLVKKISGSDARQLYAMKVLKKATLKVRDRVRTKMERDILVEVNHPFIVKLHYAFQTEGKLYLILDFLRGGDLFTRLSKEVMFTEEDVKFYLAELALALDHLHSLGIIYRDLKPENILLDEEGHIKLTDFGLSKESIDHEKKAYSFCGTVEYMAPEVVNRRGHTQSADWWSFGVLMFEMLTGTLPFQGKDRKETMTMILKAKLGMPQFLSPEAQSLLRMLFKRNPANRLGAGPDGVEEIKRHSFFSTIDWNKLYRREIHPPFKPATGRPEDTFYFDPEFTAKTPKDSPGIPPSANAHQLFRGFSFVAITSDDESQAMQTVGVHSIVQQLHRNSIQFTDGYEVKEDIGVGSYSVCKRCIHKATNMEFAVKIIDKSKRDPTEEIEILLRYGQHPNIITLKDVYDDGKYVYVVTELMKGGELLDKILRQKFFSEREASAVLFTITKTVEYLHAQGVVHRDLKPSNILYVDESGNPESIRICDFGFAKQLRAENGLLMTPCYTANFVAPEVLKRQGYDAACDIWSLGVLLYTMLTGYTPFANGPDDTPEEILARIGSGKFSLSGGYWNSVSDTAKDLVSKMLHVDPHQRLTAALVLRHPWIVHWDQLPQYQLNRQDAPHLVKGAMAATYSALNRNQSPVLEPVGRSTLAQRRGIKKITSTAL

Activity [1]: 104%
Activity [2]: 77%
Activity [3]: 81%
Activity [4]: 31%
Activity [5]: 14%
Activity [6]: 3%
Activity [7]: 3%
Activity [8]: 67%
Activity [9]: 100%
Activity [10]: 51%
Activity [11]: 94%
Activity [12]: 90%
Activity [13]: 104%
Activity [14]: 15%
Activity [15]: 97%
Activity [16]: 83%
Activity [17]: 94%
Activity [18]: 93%
Activity [19]: 0.75%
Compound: COc1ccccc1-n1c(-c2cc(O)ccc2C)cn2c3c(=O)[nH]c(=O)n(C)c3nc12

Activity [20]: 94%
Activity [21]: 111%
Activity [22]: 91%
Activity [23]: 136%
Activity [24]: 70%
Activity [25]: 105%
Activity [26]: 93%
Activity [27]: 103%
Activity [28]: 92%
Compound: COc1ccccc1-n1c(-c2ccccc2C)cn2c3c(=O)[nH]c(=O)n(C)c3nc12

Reference: ChEMBL document CHEMBL1154183, “Structure-based optimization of potent and selective inhibitors of the tyrosine kinase erythropoietin producing human hepatocellular carcinoma receptor B4 (EphB4)” (J Med Chem, 2009)
